Laboratory results: ChEMBL document CHEMBL2057067, “Synthesis of phenserine analogues and evaluation of their cholinesterase inhibitory activities” (Bioorg Med Chem, 2012)

Experiments:
Rattus norvegicus = species on record: Rattus norvegicus; test: Selectivity ratio of IC50 for BuChE in Wistar rat plasma to IC50 for AChE in Wistar rat brain homogenate; assay type: tissue-based
Acetylcholinesterase = molecular target: T1, Acetylcholinesterase (Rattus norvegicus, UniProt P37136); test: (§1) Inhibition of AChE in Wistar rat brain homogenate using acetylthiocholine iodide as substrate after 0.5 hrs by Ellman's method; assay type: tissue-based
T1 sequence (P37136 whole entry): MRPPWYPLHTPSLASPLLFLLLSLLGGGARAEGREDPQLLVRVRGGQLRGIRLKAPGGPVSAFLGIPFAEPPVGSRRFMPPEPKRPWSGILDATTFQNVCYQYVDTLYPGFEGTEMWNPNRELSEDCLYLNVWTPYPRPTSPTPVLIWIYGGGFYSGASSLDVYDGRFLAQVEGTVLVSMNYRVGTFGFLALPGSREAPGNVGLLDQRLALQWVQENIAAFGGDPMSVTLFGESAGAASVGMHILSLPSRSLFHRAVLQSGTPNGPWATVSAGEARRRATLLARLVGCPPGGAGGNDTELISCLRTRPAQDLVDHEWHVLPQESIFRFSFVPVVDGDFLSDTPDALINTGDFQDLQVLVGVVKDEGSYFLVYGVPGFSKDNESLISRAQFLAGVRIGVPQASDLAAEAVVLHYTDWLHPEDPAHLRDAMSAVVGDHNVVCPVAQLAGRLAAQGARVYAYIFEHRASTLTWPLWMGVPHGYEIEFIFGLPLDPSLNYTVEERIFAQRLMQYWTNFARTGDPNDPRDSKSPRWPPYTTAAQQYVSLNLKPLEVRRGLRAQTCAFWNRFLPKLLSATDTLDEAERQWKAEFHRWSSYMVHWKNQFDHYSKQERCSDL
Method in brief: (§2)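 Male Wistar ST rats (8–10 weeks old). Inhibitor is preincubated with homogenate (3:10 v/v) for 0.5 h at 37 °C. Ellman assay in 0.1 M phosphate with DTNB (10 mM stock) and acetylthiocholine (75 mM stock). A412 is recorded for 2 min at 25 °C, and the last-minute change gives activity. Four dose-response curves.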

[1] = molecular target: T2, Acetylcholinesterase (Rattus norvegicus) (UniProt P37136); test: as §1; assay type: tissue-based; method in brief: as §2
T2 sequence (whole entry): T1 sequence (P37136 whole entry)

Butyrylcholinesterase = Butyrylcholinesterase (Rattus norvegicus, UniProt Q9JKC1); test: (§3) Inhibition of BuChE in Wistar rat plasma using acetylthiocholine iodide as substrate after 0.5 hrs by Ellman's method
[2] = molecular target: Butyrylcholinesterase (Rattus norvegicus) (UniProt Q9JKC1); test: as §3
Chain of Butyrylcholinesterase (Rattus norvegicus) (Q9JKC1 as listed by the source): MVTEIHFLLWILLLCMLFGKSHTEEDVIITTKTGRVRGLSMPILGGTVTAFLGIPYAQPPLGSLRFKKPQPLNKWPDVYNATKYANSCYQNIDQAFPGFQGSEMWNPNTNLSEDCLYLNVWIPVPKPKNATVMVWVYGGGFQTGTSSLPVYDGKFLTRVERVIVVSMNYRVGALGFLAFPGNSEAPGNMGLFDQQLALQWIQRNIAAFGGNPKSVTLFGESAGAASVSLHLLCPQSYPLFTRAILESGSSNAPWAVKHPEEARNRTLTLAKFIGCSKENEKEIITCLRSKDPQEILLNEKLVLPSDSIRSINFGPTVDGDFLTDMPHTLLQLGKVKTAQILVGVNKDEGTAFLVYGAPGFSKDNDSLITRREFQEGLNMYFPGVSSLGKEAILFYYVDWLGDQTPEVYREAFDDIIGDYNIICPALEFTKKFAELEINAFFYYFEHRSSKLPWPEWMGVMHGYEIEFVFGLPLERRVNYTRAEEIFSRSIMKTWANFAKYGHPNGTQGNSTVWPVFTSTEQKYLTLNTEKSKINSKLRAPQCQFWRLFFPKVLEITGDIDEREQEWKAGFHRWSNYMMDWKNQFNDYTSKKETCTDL

Chain of Butyrylcholinesterase (Q9JKC1 whole entry): as the sequence (Q9JKC1 as listed by the source) above

## C=CC[C@]12CCN(C)[C@@H]1N(C)c1ccc(OC(=O)Nc3ccccc3)cc12
Rattus norvegicus
  Ratio IC50: > 79
Acetylcholinesterase
  IC50: 1.26 µM
[1]
  inhibition: Dose-dependent effect
Butyrylcholinesterase
  IC50: > 100 µM
[2]
  inhibition: Dose-dependent effect

## C=C[C@@]12CCN(C)[C@@H]1N(C)c1ccc(OC(=O)Nc3ccccc3)cc12
Rattus norvegicus
  Ratio IC50: 65
Acetylcholinesterase
  IC50: 0.644 µM
[1]
  inhibition: Dose-dependent effect
Butyrylcholinesterase
  IC50: 41.9 µM
[2]
  inhibition: Dose-dependent effect

## CC[C@]12CCN(C)[C@@H]1N(C)c1ccc(OC(=O)Nc3ccccc3)cc12
Rattus norvegicus
  Ratio IC50: 97
Acetylcholinesterase
  IC50: 0.373 µM
[1]
  inhibition: Dose-dependent effect
Butyrylcholinesterase
  IC50: 36.2 µM
[2]
  inhibition: Dose-dependent effect

## CCC(C)(C)[C@@]12CCN(C)[C@@H]1N(C)c1ccc(OC(=O)Nc3ccccc3)cc12
Rattus norvegicus
  Ratio IC50: > 11
Acetylcholinesterase
  IC50: 9.5 µM
[1]
  inhibition: Dose-dependent effect
Butyrylcholinesterase
  IC50: > 100 µM
[2]
  inhibition: Dose-dependent effect

## CN1CC[C@@]2(C)c3cc(OC(=O)Nc4ccccc4)ccc3N(C)C12 (stereo partly specified)
Rattus norvegicus
  Ratio IC50: 1100
Acetylcholinesterase
  IC50: 0.0283 µM
[1]
  inhibition: Dose-dependent effect
Butyrylcholinesterase
  IC50: 30 µM
[2]
  inhibition: Dose-dependent effect

## C=CCC12CCN(C)C1N(C)c1ccc(OC(=O)Nc3ccccc3)cc12 (racemic)
Rattus norvegicus
  Ratio IC50: > 27
Acetylcholinesterase
  IC50: 3.77 µM
[1]
  inhibition: Dose-dependent effect
Butyrylcholinesterase
  IC50: > 100 µM
[2]
  inhibition: Dose-dependent effect

## C=CCC12CCN(C)C1N(C)c1ccc(OC(=O)Nc3ccc(C(C)C)cc3)cc12 (racemic)
Acetylcholinesterase
  IC50: > 10 µM
[1]
  inhibition: Dose-dependent effect
Butyrylcholinesterase
  IC50: > 10 µM
[2]
  inhibition: Dose-dependent effect

## C=CCC12CCN(C)C1N(C)c1ccc(OC(=O)Nc3ccc(Br)cc3)cc12 (racemic)
Acetylcholinesterase
  IC50: > 10 µM
[1]
  inhibition: Dose-dependent effect
Butyrylcholinesterase
  IC50: > 10 µM
[2]
  inhibition: Dose-dependent effect

## C=CCC12CCN(C)C1N(C)c1ccc(OC(=O)Nc3ccc(F)cc3)cc12 (racemic)
Rattus norvegicus
  Ratio IC50: > 23
Acetylcholinesterase
  IC50: 4.36 µM
[1]
  inhibition: Dose-dependent effect
Butyrylcholinesterase
  IC50: > 100 µM
[2]
  inhibition: Dose-dependent effect

## C=CCC12CCN(C)C1N(C)c1ccc(OC(=O)Nc3ccccc3F)cc12 (racemic)
Rattus norvegicus
  Ratio IC50: 25
Acetylcholinesterase
  IC50: 3.55 µM
[1]
  inhibition: Dose-dependent effect
Butyrylcholinesterase
  IC50: 87.3 µM
[2]
  inhibition: Dose-dependent effect

## CCCC12CCN(C)C1N(C)c1ccc(OC(=O)Nc3ccccc3)cc12 (racemic)
Rattus norvegicus
  Ratio IC50: > 27
Acetylcholinesterase
  IC50: 3.66 µM
[1]
  inhibition: Dose-dependent effect
Butyrylcholinesterase
  IC50: > 100 µM
[2]
  inhibition: Dose-dependent effect

## C=CC12CCN(C)C1N(C)c1ccc(OC(=O)Nc3ccccc3)cc12 (racemic)
Rattus norvegicus
  Ratio IC50: > 40
Acetylcholinesterase
  IC50: 0.749 µM
[1]
  inhibition: Dose-dependent effect
Butyrylcholinesterase
  IC50: > 30 µM
[2]
  inhibition: Dose-dependent effect

## CCC12CCN(C)C1N(C)c1ccc(OC(=O)Nc3ccccc3)cc12 (racemic)
Rattus norvegicus
  Ratio IC50: 76
Acetylcholinesterase
  IC50: 0.397 µM
[1]
  inhibition: Dose-dependent effect
Butyrylcholinesterase
  IC50: 30 µM
[2]
  inhibition: Dose-dependent effect

## CCC(C)(C)C12CCN(C)C1N(C)c1ccc(OC(=O)Nc3ccccc3)cc12 (racemic)
Rattus norvegicus
  Ratio IC50: > 5.4
Acetylcholinesterase
  IC50: 18.4 µM
[1]
  inhibition: Dose-dependent effect
Butyrylcholinesterase
  IC50: > 100 µM
[2]
  inhibition: Dose-dependent effect

## C=CCC12CC(=O)N(C)C1N(C)c1ccc(OC(=O)Nc3ccccc3)cc12 (racemic)
Rattus norvegicus
  Ratio IC50: 14
Acetylcholinesterase
  IC50: 4.73 µM
[1]
  inhibition: Dose-dependent effect
Butyrylcholinesterase
  IC50: 65.3 µM
[2]
  inhibition: Dose-dependent effect

## CNC(=O)Oc1ccc2c(c1)[C@]1(C)CCN(C)[C@@H]1N2C [PHYSOSTIGMINE]
[1]
  inhibition: Dose-dependent effect
Butyrylcholinesterase
  IC50: 0.0584 µM
[2]
  inhibition: Dose-dependent effect
